Data set [1] concerns the target T1, purified, recombinant RSK2 (Homo sapiens, UniProt P51812). The data set is described as follows: in vitro kinase assay, inhibition of purified recombinant RSK2. The class given is biochemical.
A short description of data set [2]: pharmacokinetic analysis, single i.v. or i.p. dose. The settings on record: male, CD-1, mouse, plasma, other: intravenous (i.v.) or intraperitoneal (i.p.). The class given is in vivo, male CD-1 mice. The gist of the method:
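Single dose given iv or ip to male CD-1 mice in 1:1:15 Cremophor:EtOH:phosphate-buffered saline. Plasma concentrations used to derive half-life, Cmax, C0 (maximum plasma concentration extrapolated to t = 0) and AUC extrapolated to infinity and normalized to dose in mg/kg.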

In data set [3] the test system is RSK biomarkers (peEF2, cyclin D1, phospho-motif) in MCF-7 cells. The data set can be described thus: RSK biomarkers in PMA-stimulated MCF-7 cells by immunoblotting. The settings on record: MCF-7 cells pre-treated with SL0101 (100 μM) or 7 (25 μM), then PMA. The class given is cell-based, human. Summed up:
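MCF-7 cells pretreated with test compound (reference inhibitor 100 μM; analogue 25 μM) or vehicle, then treated with DMSO or the mitogen PMA. Lysates analysed by immunoblotting for RSK biomarkers, including eEF2 phosphorylation.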

A further data set can be described thus: aqueous solubility. The class given is physicochemical.
The next data set concerns PIM 3. The settings on record: [ATP] lower than in the RSK assay; cited from earlier work.
Data set [4] relates to mitogen-and stress-activated kinase. The conditions noted are these: cited from earlier work.
In another data set the test system is p70 S6 kinase. The conditions noted are these: cited from earlier work.
The subject of another data set is Aurora B. The settings on record: [ATP] lower than in the RSK assay; cited from earlier work.
For another data set, the system named is MCF-10A cells. The data set can be described thus: MCF-10A proliferation. The class given is cell-based. The conditions noted are these: various concentrations, 48 h. Summed up: (§1)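 Test compound added at time 0 at various concentrations. Proliferation read as cellular ATP content after 48 h of treatment. Values expressed as fold proliferation as a percentage of vehicle-treated cells. n = 3 experiments, each in quadruplicate, with SD and Student's t test against vehicle; for MCF-7, also against the reference inhibitor.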

A further data set concerns MCF-7 cells. The data set can be described thus: MCF-7 proliferation. The class given is cell-based, human. The gist of the method:
as §1

In data set [5] the target is T1, purified, recombinant RSK2. The settings on record: cited from earlier work.

What is called half-life is how long it takes for the measured level to halve. A word on the solubility: it is how much of the substance goes into solution per volume. Read a high solubility as a readily soluble substance.

SMILES strings stand for the structures. Some results are limits rather than exact numbers.

T1 sequence (P51812 whole entry, species assumed): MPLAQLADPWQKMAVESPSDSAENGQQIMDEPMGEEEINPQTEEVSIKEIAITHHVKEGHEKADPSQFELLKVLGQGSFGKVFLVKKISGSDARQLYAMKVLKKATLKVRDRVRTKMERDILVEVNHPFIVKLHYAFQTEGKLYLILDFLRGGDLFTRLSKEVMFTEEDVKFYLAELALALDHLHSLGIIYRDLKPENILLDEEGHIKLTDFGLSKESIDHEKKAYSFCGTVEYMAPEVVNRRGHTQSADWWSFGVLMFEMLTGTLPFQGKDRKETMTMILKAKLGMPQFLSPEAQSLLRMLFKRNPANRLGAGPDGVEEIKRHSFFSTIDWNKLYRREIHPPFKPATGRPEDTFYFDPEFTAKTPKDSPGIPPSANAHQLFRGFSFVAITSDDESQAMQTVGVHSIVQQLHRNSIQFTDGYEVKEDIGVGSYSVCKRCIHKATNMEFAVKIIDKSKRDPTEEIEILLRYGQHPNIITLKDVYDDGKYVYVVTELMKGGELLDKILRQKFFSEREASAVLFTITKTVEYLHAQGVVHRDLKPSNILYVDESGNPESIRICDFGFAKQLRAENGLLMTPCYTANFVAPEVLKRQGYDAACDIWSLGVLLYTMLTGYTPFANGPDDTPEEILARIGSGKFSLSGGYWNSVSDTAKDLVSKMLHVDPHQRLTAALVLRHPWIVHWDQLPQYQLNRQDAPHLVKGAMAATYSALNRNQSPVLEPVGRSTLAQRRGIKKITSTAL

`CCC[C@@H]1O[C@@H](Oc2c(-c3ccc(O)cc3)oc3cc(O)cc(O)c3c2=O)[C@H](OC(C)=O)[C@H](O)[C@H]1OC(C)=O` [compound 6]: the “change of RSK2 IC50 in comparison to the 5″-n-propyl analogue 3” value (“change … to the 5″-n-propyl analogue 3” for short) in data set [1] is on record as “did not alter the IC50”.
Compound `CC(=O)O[C@@H]1[C@@H](OC(C)=O)[C@@H](O)[C@H](Oc2c(-c3ccc(O)cc3)oc3cc(O)cc(O)c3c2=O)O[C@H]1C` [SL0101] yielded a half-life in data set [2] of under 30 min. For the same compound, in [3], the “cyclin D1 levels” value is given as “decreased cyclin D1 levels”; the “intensity of band at ~ 27 kDa, (Lys/Arg)XX(Lys/Arg)X(pSer/pThr) motif antibody” value was “intensity decreases”; the “peEF2 levels compared to the PMA control” value is “increased peEF2 levels”. In addition, in “aqueous solubility” (carrier of 1:1:15 Cremophor:EtOH:phosphate-buffered saline was required), the solubility result is “limited solubility”. The “inhibition of PIM 3” value in the data set on PIM 3 was “partially inhibit”. Moreover, the “inhibition of mitogen-and stress-activated kinase” value in data set [4] is “did not inhibit”. Moreover, the “inhibition of p70 S6 kinase” value with p70 S6 kinase was “did not inhibit”. For the same compound, the “inhibition of Aurora B” value in the data set on Aurora B is reported as “partially inhibit”.
For the compound `CCC[C@@H]1O[C@@H](Oc2c(-c3ccc(O)cc3)oc3cc(O)cc(O)c3c2=O)[C@H](O)[C@H](OC(C)=O)[C@H]1OC(C)=O` [compound 7], the “inhibition of MCF-10A proliferation” value in the data set with MCF-10A cells was “not MCF-10A proliferation”. For the same compound, in [3], the “cyclin D1 levels” value was “decreased cyclin D1 levels”; the “intensity of band at ~ 27 kDa, (Lys/Arg)XX(Lys/Arg)X(pSer/pThr) motif antibody” value is “intensity decreases”; the “peEF2 levels compared to the PMA control” value is “increased peEF2 levels”. Besides, the solubility in “aqueous solubility” (aqueous solution) was at most 25 µM. The “ability to inhibit MCF-7 proliferation, fold better compared to SL0101 (1)” value in the data set with MCF-7 cells worked out at 2 fold. For the same compound, the “inhibition of MCF-7 proliferation” value with MCF-7 cells (various concentrations, 48 h) was “inhibits MCF-7”.
On to `CCC[C@@H]1O[C@@H](Oc2c(-c3ccc(O)cc3)oc3cc(O)cc(O)c3c2=O)[C@H](O)[C@H](O)[C@H]1OC(C)=O` [compound 5], for which the “change … to the 5″-n-propyl analogue 3” value in [1] is “increased the IC50, but this difference was not statistically significant”.
For `CC1OC(Oc2c(-c3ccc(O)cc3)oc3cc(O)cc(O)c3c2=O)C(O)C(O)C1O` (centres unmarked) [deacetylated SL0101], the “potency for RSK inhibition, fold less potent than SL0101 (1)” value in data set [5] was ~ 10 fold.
For `CCC[C@@H]1O[C@@H](Oc2c(-c3ccc(O)cc3)oc3cc(O)cc(O)c3c2=O)[C@H](OC(C)=O)[C@H](OC(C)=O)[C@H]1OC(C)=O` [compound 8], the “change … to the 5″-n-propyl analogue 3” value in data set [1] is on record as “doubled the IC50”.

Source of the values: article PMC3601785 (ACS medicinal chemistry letters, 2012).
